Results: ChEMBL document CHEMBL3992547, “Antimicrobial activity of rhodanine-3-acetic acid derivatives” (Bioorg Med Chem, 2017)
In brackets after ≈: the same amount, converted by molar mass. Activity calls are given as the source filed them. No cut-off for these calls is given here.

Key:
[1] = system: Mycobacterium tuberculosis; experiment: Antimycobacterial activity against Mycobacterium tuberculosis H37Rv 331/88 measured after 14 days by micromethod; format: functional; settings: H37Rv 331/88, 336 h
Mycobacterium avium [2] = experiment: Antimycobacterial activity against Mycobacterium avium 330/88 measured after 21 days by micromethod; format: functional; settings: 330/88, 504 h
Mycobacterium kansasii [3] = experiment: Antimycobacterial activity against Mycobacterium kansasii isolate 235/80 after 14 days by micromethod; format: functional; settings: isolate 235/80, 336 h
Enterococcus [4] = experiment: Antibacterial activity against Enterococcus sp. J 14365/08 incubated for 24 hrs under dark condition by microdilution broth assay; settings: J 14365/08, 24 h
Mycobacterium avium [5] = experiment: Antimycobacterial activity against Mycobacterium avium 330/88 measured after 14 days by micromethod; format: functional; settings: 330/88, 336 h
Pseudomonas aeruginosa = experiment: Antibacterial activity against Pseudomonas aeruginosa CCM 1961 up to 500 uM incubated for 24 to 48 hrs under dark condition by microdilution broth assay; format: functional
How it was run: (§1)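 Broth microdilution per M07-A07, modified, in Mueller-Hinton broth adjusted to pH 7.4 (±0.2). Inoculum is prepared in sterile water to McFarland 0.5 (1.5 × 10⁸ CFU/mL). Plates are incubated in the dark at 35 °C in humid air. MIC is read after 24 and 48 h as at least 95% growth reduction versus control (IC₉₅).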

Escherichia coli [6] = experiment: Antibacterial activity against Escherichia coli CCM 4517 incubated for 48 hrs under dark condition by microdilution broth assay; format: functional; settings: CCM 4517, 48 h; how it was run: as §1
[7] = system: Mycobacterium tuberculosis; experiment: Antimycobacterial activity against Mycobacterium tuberculosis H37Rv 331/88 measured after 21 days by micromethod; format: functional; settings: H37Rv 331/88, 504 h
[8] = Solubility of the compound in Sula's semisynthetic medium up to 1 mM; format: physicochemical
Staphylococcus aureus [9] = experiment: Antibacterial activity against methicillin-resistant Staphylococcus aureus H 5996/08 incubated for 48 hrs under dark condition by microdilution broth assay; format: functional; settings: H 5996/08, 48 h
How it was run: (§2)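 Microdilution broth method modified per M07-A07, in Mueller-Hinton broth adjusted to pH 7.4 (±0.2). Inoculum made in sterile water to 0.5 McFarland (1.5 × 10⁸ CFU/mL). Plates incubated in the dark at 35 °C in a humid atmosphere, with reads at 24 and 48 h. MIC taken as at least 95% growth reduction (IC₉₅) versus control.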

Escherichia coli [10] = experiment: Antibacterial activity against Escherichia coli CCM 4517 incubated for 24 hrs under dark condition by microdilution broth assay; format: functional; settings: CCM 4517, 24 h; how it was run: as §1
Mycobacterium kansasii [11] = experiment: Antimycobacterial activity against Mycobacterium kansasii isolate 6509/96 after 7 days by micromethod; format: functional; settings: isolate 6509/96, 168 h
[12] = system: Staphylococcus epidermidis; experiment: Antibacterial activity against Staphylococcus epidermidis H 6966/08 incubated for 48 hrs under dark condition by microdilution broth assay; format: functional; settings: H 6966/08, 48 h; how it was run: as §1
Enterococcus [13] = experiment: Antibacterial activity against Enterococcus sp. J 14365/08 incubated for 48 hrs under dark condition by microdilution broth assay; settings: J 14365/08, 48 h
Mycobacterium kansasii [14] = experiment: Antimycobacterial activity against Mycobacterium kansasii isolate 235/80 after 7 days by micromethod; format: functional; settings: isolate 235/80, 168 h
Mycobacterium kansasii [15] = experiment: Antimycobacterial activity against Mycobacterium kansasii isolate 6509/96 after 21 days by micromethod; format: functional; settings: isolate 6509/96, 504 h
[16] = system: Staphylococcus epidermidis; experiment: Antibacterial activity against Staphylococcus epidermidis H 6966/08 incubated for 24 hrs under dark condition by microdilution broth assay; format: functional; settings: H 6966/08, 24 h; how it was run: as §1
Mycobacterium kansasii [17] = experiment: Antimycobacterial activity against Mycobacterium kansasii isolate 235/80 after 21 days by micromethod; format: functional; settings: isolate 235/80, 504 h
Klebsiella pneumoniae [18] = experiment: Antibacterial activity against ESBL positive Klebsiella pneumoniae J 14368/08 up to 500 uM incubated for 24 to 48 hrs under dark condition by microdilution broth assay; format: functional; how it was run: as §1
Staphylococcus aureus [19] = experiment: Antibacterial activity against Staphylococcus aureus CCM 4516/08 incubated for 24 hrs under dark condition by microdilution broth assay; format: functional; settings: CCM 4516/08, 24 h; how it was run: as §1
Staphylococcus aureus [20] = experiment: Antibacterial activity against Staphylococcus aureus CCM 4516/08 incubated for 48 hrs under dark condition by microdilution broth assay; format: functional; settings: CCM 4516/08, 48 h; how it was run: as §1
Mycobacterium kansasii [21] = experiment: Antimycobacterial activity against Mycobacterium kansasii isolate 6509/96 after 14 days by micromethod; format: functional; settings: isolate 6509/96, 336 h
Staphylococcus aureus [22] = experiment: Antibacterial activity against methicillin-resistant Staphylococcus aureus H 5996/08 incubated for 24 hrs under dark condition by microdilution broth assay; format: functional; settings: H 5996/08, 24 h; how it was run: as §2
Klebsiella pneumoniae [23] = experiment: Antibacterial activity against Klebsiella pneumoniae D 11750/08 up to 500 uM incubated for 24 to 48 hrs under dark condition by microdilution broth assay; format: functional; how it was run: as §1
Lichtheimia corymbifera = experiment: Antifungal activity against Absidia corymbifera 272 after 24 to 48 hrs hrs by microdilution broth assay; format: functional
How it was run: (§3)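 Broth microdilution per CLSI M27-A3 and M38-A2 in RPMI 1640 with glutamine, buffered to pH 7.0 with MOPS. Compounds are diluted in DMSO. Final inoculum is 5 × 10³ CFU/mL for yeasts and 0.5–5 × 10⁴ CFU/mL for moulds. Plates are incubated in the dark at 35 °C in humid air and read visually and/or at 540 nm after 24 and 48 h. MIC is ≥80% growth reduction (IC₈₀) for yeasts and ≥50% (IC₅₀) for filamentous fungi.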

Pichia kudriavzevii = experiment: Antifungal activity against Candida krusei E28 after 24 to 48 hrs hrs by microdilution broth assay; format: functional; how it was run: as §3
Aspergillus fumigatus [24] = experiment: Antifungal activity against Aspergillus fumigatus 231 after 24 hrs by microdilution broth assay; format: functional; settings: Aspergillus fumigatus, 231, 24 h; how it was run: as §3
Candida albicans [25] = experiment: Antifungal activity against Candida albicans ATCC 44859 after 24 hrs by microdilution broth assay; format: functional; settings: ATCC 44859, 24 h; how it was run: as §3
Trichosporon asahii [26] = experiment: Antifungal activity against Trichosporon asahii 1188 after 24 hrs by microdilution broth assay; format: functional; settings: Trichosporon asahii, 1188, 24 h; how it was run: as §3
Nakaseomyces glabratus [27] = experiment: Antifungal activity against Candida glabrata 20/I after 48 hrs by microdilution broth assay; format: functional; how it was run: as §3
[28] = system: Trichophyton mentagrophytes; experiment: Antifungal activity against Trichophyton mentagrophytes 445 after 72 hrs by microdilution broth assay; format: functional; settings: Trichophyton mentagrophytes, 445, 72 h
How it was run: (§4)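 Broth microdilution per CLSI M38-A2 in RPMI 1640 with glutamine, buffered to pH 7.0 with MOPS, with DMSO as diluent. Final inoculum is 0.5–5 × 10⁴ CFU/mL. Plates are incubated in the dark at 35 °C in humid air and read visually and/or at 540 nm after 72 and 120 h. MIC is at least 50% growth reduction versus control.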

Candida tropicalis [29] = experiment: Antifungal activity against Candida tropicalis 156 after 24 hrs by microdilution broth assay; format: functional; settings: Candida tropicalis, 156, 24 h; how it was run: as §3
Trichosporon asahii [30] = experiment: Antifungal activity against Trichosporon asahii 1188 after 48 hrs by microdilution broth assay; format: functional; settings: Trichosporon asahii, 1188, 48 h; how it was run: as §3
Nakaseomyces glabratus [31] = experiment: Antifungal activity against Candida glabrata 20/I after 24 hrs by microdilution broth assay; format: functional; how it was run: as §3
[32] = system: Trichophyton mentagrophytes; experiment: Antifungal activity against Trichophyton mentagrophytes 445 after 120 hrs by microdilution broth assay; format: functional; settings: Trichophyton mentagrophytes, 445, 120 h; how it was run: as §4
Candida tropicalis [33] = experiment: Antifungal activity against Candida tropicalis 156 after 48 hrs by microdilution broth assay; format: functional; settings: Candida tropicalis, 156, 48 h; how it was run: as §3
Candida albicans [34] = experiment: Antifungal activity against Candida albicans ATCC 44859 after 48 hrs by microdilution broth assay; format: functional; settings: ATCC 44859, 48 h; how it was run: as §3
Aspergillus fumigatus [35] = experiment: Antifungal activity against Aspergillus fumigatus 231 after 48 hrs by microdilution broth assay; format: functional; settings: Aspergillus fumigatus, 231, 48 h; how it was run: as §3

SMILES | MIC [1] [µM] | MIC (Mycobacterium avium [2]) [µM] | MIC (Mycobacterium kansasii [3]) [µM] | MIC95 (Enterococcus [4]) [µM] | MIC (Mycobacterium avium [5]) [µM] | Activity (Pseudomonas aeruginosa) | MIC95 (Escherichia coli [6]) [µM] | MIC [7] [µM] | solubility [8] | MIC95 (Staphylococcus aureus [9]) [µM] | MIC95 (Escherichia coli [10]) [µM] | MIC (Mycobacterium kansasii [11]) [µM] | MIC (Mycobacterium kansasii [14]) [µM] | MIC (Mycobacterium kansasii [15]) [µM] | MIC (Mycobacterium kansasii [17]) [µM] | Activity (Klebsiella pneumoniae [18]) | MIC (Mycobacterium kansasii [21]) [µM] | Activity (Klebsiella pneumoniae [23]) | Activity (Lichtheimia corymbifera) | Activity (Pichia kudriavzevii) | other results
O=C(CN1C(=O)/C(=C/c2ccccn2)SC1=S)Nc1ccc(Cl)cc1 | > 250 | > 250 | > 250 | 125 (≈ 48.7 µg/mL) | > 250 | inactive | > 125 | > 250 | Soluble | > 125 | > 125 | > 250 | > 250 | > 250 | > 250 | inactive | > 250 | inactive | inactive | inactive | MIC95 [12]: > 125 µM; MIC95 (Enterococcus [13]): > 125 µM; MIC95 [16]: > 125 µM; MIC95 (Staphylococcus aureus [19]): > 125 µM; MIC95 (Staphylococcus aureus [20]): > 125 µM; MIC95 (Staphylococcus aureus [22]): > 125 µM
O=C(O)CN1C(=O)/C(=C/c2ccccn2)SC1=S | 250 (≈ 70.1 µg/mL) | 1000 (≈ 280 µg/mL) | 1000 (≈ 280 µg/mL) |  | 1000 (≈ 280 µg/mL) | inactive |  | 500 (≈ 140 µg/mL) | Soluble |  |  | 500 (≈ 140 µg/mL) | 500 (≈ 140 µg/mL) | 1000 (≈ 280 µg/mL) | 1000 (≈ 280 µg/mL) | inactive | 500 (≈ 140 µg/mL) | inactive | inactive | inactive | MIC50 (Aspergillus fumigatus [24]): ≥ 0.98 µM; MIC80 (Candida albicans [25]): ≥ 0.98 µM; MIC80 (Trichosporon asahii [26]): ≥ 0.98 µM; MIC80 (Nakaseomyces glabratus [27]): ≥ 0.98 µM; MIC50 [28]: ≥ 0.98 µM; MIC80 (Candida tropicalis [29]): ≥ 0.98 µM; MIC80 (Trichosporon asahii [30]): ≥ 0.98 µM; MIC80 (Nakaseomyces glabratus [31]): ≥ 0.98 µM; MIC50 [32]: ≥ 0.98 µM; MIC80 (Candida tropicalis [33]): ≥ 0.98 µM; MIC80 (Candida albicans [34]): ≥ 0.98 µM; MIC50 (Aspergillus fumigatus [35]): ≥ 0.98 µM
O=C(O)CN1C(=O)/C(=C/c2cccc(O)c2)SC1=S | 1000 (≈ 295 µg/mL) | > 1000 | 1000 (≈ 295 µg/mL) | 500 (≈ 148 µg/mL) | > 1000 | inactive | > 500 | 1000 (≈ 295 µg/mL) | Soluble | > 500 | > 500 | 500 (≈ 148 µg/mL) | 1000 (≈ 295 µg/mL) | 1000 (≈ 295 µg/mL) | 1000 (≈ 295 µg/mL) | inactive | 1000 (≈ 295 µg/mL) | inactive | inactive | inactive | MIC95 [12]: > 500 µM; MIC95 (Enterococcus [13]): > 500 µM; MIC95 [16]: > 500 µM; MIC95 (Staphylococcus aureus [19]): > 500 µM; MIC95 (Staphylococcus aureus [20]): > 500 µM; MIC95 (Staphylococcus aureus [22]): 500 µM (≈ 148 µg/mL)
O=C(O)CN1C(=O)/C(=C/c2cc(Cl)ccc2O)SC1=S | 32 (≈ 10.6 µg/mL) | 62.5 (≈ 20.6 µg/mL) | 62.5 (≈ 20.6 µg/mL) | 125 (≈ 41.2 µg/mL) | 62.5 (≈ 20.6 µg/mL) | inactive | > 500 | 62.5 (≈ 20.6 µg/mL) | Soluble | 125 (≈ 41.2 µg/mL) | 500 (≈ 165 µg/mL) | 32 (≈ 10.6 µg/mL) | 32 (≈ 10.6 µg/mL) | 125 (≈ 41.2 µg/mL) | 62.5 (≈ 20.6 µg/mL) | inactive | 62.5 (≈ 20.6 µg/mL) | inactive | inactive | inactive | MIC95 [12]: 62.5 µM (≈ 20.6 µg/mL); MIC95 (Enterococcus [13]): 500 µM (≈ 165 µg/mL); MIC95 [16]: 62.5 µM (≈ 20.6 µg/mL); MIC95 (Staphylococcus aureus [19]): 250 µM (≈ 82.4 µg/mL); MIC95 (Staphylococcus aureus [20]): 250 µM (≈ 82.4 µg/mL); MIC95 (Staphylococcus aureus [22]): 125 µM (≈ 41.2 µg/mL)
